Activity calls are given as the source filed them. The calls are words filed in the database; no cut-off is given here.
Legend:
Format in all cases: functional
CCRF-CEM = test: Growth inhibition of human CCRF-CEM cells at 10 uM after 48 hrs by coulter counter method; settings: read-out: GI
Procedure, shortened: (§1)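 NCI 60-cell-line panel, single dose. Compound dissolved first in DMSO, then diluted in phosphate-buffered saline so that every final dilution held under 1% DMSO. Duplicate wells received cells at 6 × 10⁴ cells/ml. Controls held PBS/DMSO at the same dilution. Plates were incubated 48 h at 37 °C under 5% CO₂. Cells were then diluted 10-fold in saline and counted on a Coulter counter, with counts corrected for the dilution. Results are given as percent growth inhibition.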

HL-60(TB) = test: Growth inhibition of human HL-60(TB) cells at 10 uM after 48 hrs by coulter counter method; settings: HL-60, 48 h, read-out: GI
Procedure, shortened: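 Single-dose screen on the NCI 60-line panel (leukemia subpanel). Compound is dissolved in DMSO and diluted in PBS, with final DMSO below 1%. Duplicate wells hold 6 × 10⁴ cells/ml at 37 °C, 5% CO₂, for 48 h. Cells are counted by Coulter counter after 10-fold saline dilution. Read-out is percent growth versus PBS/DMSO controls, expressed as % growth inhibition.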

K562 = test: Growth inhibition of human K562 cells at 10 uM after 48 hrs by coulter counter method; settings: K562, 48 h, read-out: GI; procedure, shortened: as §1
MOLT-4 = test: Growth inhibition of human MOLT4 cells at 10 uM after 48 hrs by coulter counter method; settings: MOLT-4, 48 h, read-out: GI; procedure, shortened: as §1
RPMI-8226 = test: Growth inhibition of human RPMI8226 cells at 10 uM after 48 hrs by coulter counter method; settings: RPMI-8226, 48 h, read-out: GI; procedure, shortened: as §1
SR = test: Growth inhibition of human SR cells at 10 uM after 48 hrs by coulter counter method; settings: read-out: GI; procedure, shortened: as §1
A549 = test: Growth inhibition of human A549 cells at 10 uM after 48 hrs by coulter counter method; settings: A549, 48 h, read-out: GI; procedure, shortened: as §1
EKVX = test: Growth inhibition of human EKVX cells at 10 uM after 48 hrs by coulter counter method; settings: read-out: GI; procedure, shortened: as §1
NCI-H226 = test: Growth inhibition of human NCI-H226 cells at 10 uM after 48 hrs by coulter counter method; settings: NCI-H226, 48 h, read-out: GI; procedure, shortened: as §1
NCI-H23 = test: Growth inhibition of human NCI-H23 cells at 10 uM after 48 hrs by coulter counter method; settings: NCI-H23, 48 h, read-out: GI; procedure, shortened: as §1
NCI-H322M = test: Growth inhibition of human NCI-H322M cells at 10 uM after 48 hrs by coulter counter method; settings: read-out: GI; procedure, shortened: as §1
NCI-H522 = test: Growth inhibition of human NCI-H522 cells at 10 uM after 48 hrs by coulter counter method; settings: NCI-H522, 48 h, read-out: GI; procedure, shortened: as §1
HCT-116 = test: Growth inhibition of human HCT116 cells at 10 uM after 48 hrs by coulter counter method; settings: HCT-116, 48 h, read-out: GI; procedure, shortened: as §1
HCT-15 = test: Growth inhibition of human HCT15 cells at 10 uM after 48 hrs by coulter counter method; settings: HCT-15, 48 h, read-out: GI; procedure, shortened: as §1
HT-29 = test: Growth inhibition of human HT-29 cells at 10 uM after 48 hrs by coulter counter method; settings: HT-29, 48 h, read-out: GI; procedure, shortened: as §1
KM12 = test: Growth inhibition of human KM12 cells at 10 uM after 48 hrs by coulter counter method; settings: KM12, 48 h, read-out: GI; procedure, shortened: as §1
SF-268 = test: Growth inhibition of human SF268 cells at 10 uM after 48 hrs by coulter counter method; settings: SF-268, 48 h, read-out: GI; procedure, shortened: as §1
SF-295 = test: Growth inhibition of human SF295 cells at 10 uM after 48 hrs by coulter counter method; settings: SF-295, 48 h, read-out: GI; procedure, shortened: as §1
SNB-19 = test: Growth inhibition of human SNB19 cells at 10 uM after 48 hrs by coulter counter method; settings: SNB-19, 48 h, read-out: GI; procedure, shortened: as §1
SNB-75 = test: Growth inhibition of human SNB75 cells at 10 uM after 48 hrs by coulter counter method; settings: SNB-75, 48 h, read-out: GI; procedure, shortened: as §1
U-251 = test: Growth inhibition of human U251 cells at 10 uM after 48 hrs by coulter counter method; settings: U-251, 48 h, read-out: GI; procedure, shortened: as §1
LOX IMVI = test: Growth inhibition of human LOXIMVI cells at 10 uM after 48 hrs by coulter counter method; procedure, shortened: as §1
Malme-3M = test: Growth inhibition of human MALME-3M cells at 10 uM after 48 hrs by coulter counter method; settings: read-out: GI; procedure, shortened: as §1
M14 = test: Growth inhibition of human M14 cells at 10 uM after 48 hrs by coulter counter method; settings: M14, 48 h, read-out: GI; procedure, shortened: as §1
MDA-MB-435 = test: Growth inhibition of human MDA-MB-435 cells at 10 uM after 48 hrs by coulter counter method; settings: MDA-MB-435, 48 h, read-out: GI; procedure, shortened: as §1
SK-MEL-2 = test: Growth inhibition of human SK-MEL-2 cells at 10 uM after 48 hrs by coulter counter method; settings: SK-MEL-2, 48 h, read-out: GI; procedure, shortened: as §1
SK-MEL-28 = test: Growth inhibition of human SK-MEL-28 cells at 10 uM after 48 hrs by coulter counter method; settings: SK-MEL-28, 48 h, read-out: GI; procedure, shortened: as §1
SK-MEL-5 = test: Growth inhibition of human SK-MEL-5 cells at 10 uM after 48 hrs by coulter counter method; settings: SK-MEL-5, 48 h, read-out: GI; procedure, shortened: as §1
UACC-257 = test: Growth inhibition of human UACC257 cells at 10 uM after 48 hrs by coulter counter method; settings: UACC-257, 48 h, read-out: GI; procedure, shortened: as §1
UACC-62 = test: Growth inhibition of human UACC62 cells at 10 uM after 48 hrs by coulter counter method; settings: UACC-62, 48 h, read-out: GI; procedure, shortened: as §1
IGROV-1 = test: Growth inhibition of human IGROV1 cells at 10 uM after 48 hrs by coulter counter method; procedure, shortened: as §1
OVCAR-8 = test: Growth inhibition of human OVCAR8 cells at 10 uM after 48 hrs by coulter counter method; settings: OVCAR-8, 48 h, read-out: GI; procedure, shortened: as §1
NCI/ADR-RES = test: Growth inhibition of human NCI/ADR-RES cells at 10 uM after 48 hrs by coulter counter method; settings: read-out: GI; procedure, shortened: as §1
786-0 = test: Growth inhibition of human 786-0 cells at 10 uM after 48 hrs by coulter counter method; settings: 786-0, 48 h, read-out: GI; procedure, shortened: as §1
A498 = test: Growth inhibition of human A498 cells at 10 uM after 48 hrs by coulter counter method; settings: A498, 48 h, read-out: GI; procedure, shortened: as §1
ACHN = test: Growth inhibition of human ACHN cells at 10 uM after 48 hrs by coulter counter method; settings: read-out: GI; procedure, shortened: as §1
CAKI-1 = test: Growth inhibition of human Caki1 cells at 10 uM after 48 hrs by coulter counter method; procedure, shortened: as §1
SN12C = test: Growth inhibition of human SN12C cells at 10 uM after 48 hrs by coulter counter method; settings: read-out: GI; procedure, shortened: as §1
TK-10 = test: Growth inhibition of human TK10 cells at 10 uM after 48 hrs by coulter counter method; settings: TK-10, 48 h, read-out: GI; procedure, shortened: as §1
UO-31 = test: Growth inhibition of human UO31 cells at 10 uM after 48 hrs by coulter counter method; procedure, shortened: as §1
PC-3 = test: Growth inhibition of human PC3 cells at 10 uM after 48 hrs by coulter counter method; settings: PC-3, 48 h, read-out: GI; procedure, shortened: as §1
MCF7 = test: Growth inhibition of human MCF7 cells at 10 uM after 48 hrs by coulter counter method; settings: MCF7, 48 h, read-out: GI; procedure, shortened: as §1
BT-549 = test: Growth inhibition of human BT549 cells at 10 uM after 48 hrs by coulter counter method; settings: BT-549, 48 h, read-out: GI; procedure, shortened: as §1
T47D = test: Growth inhibition of human T47D cells at 10 uM after 48 hrs by coulter counter method; settings: read-out: GI; procedure, shortened: as §1
MDA-MB-468 = test: Growth inhibition of human MDA-MB-468 cells at 10 uM after 48 hrs by coulter counter method; settings: MDA-MB-468, 48 h, read-out: GI; procedure, shortened: as §1

O=C1CN2N=C(c3ccc(Cl)cc3)SC2=N1
inhibition of growth at 10 µM (CCRF-CEM): 62.5% | inhibition of growth at 10 µM (HL-60(TB)): < 10% | inhibition of growth at 10 µM (K562): 18.8% | inhibition of growth at 10 µM (MOLT-4): 24% | inhibition of growth at 10 µM (RPMI-8226): 43.5% | inhibition of growth at 10 µM (SR): 32.5% | inhibition of growth at 10 µM (A549): < 10% | inhibition of growth at 10 µM (EKVX): < 10% | inhibition of growth at 10 µM (NCI-H226): 11.4% | inhibition of growth at 10 µM (NCI-H23): 14.9% | inhibition of growth at 10 µM (NCI-H322M): 31% | inhibition of growth at 10 µM (NCI-H522): 32.4% | inhibition of growth at 10 µM (HCT-116): 39.9% | inhibition of growth at 10 µM (HCT-15): 51.2% | inhibition of growth at 10 µM (HT-29): 31.1% | inhibition of growth at 10 µM (KM12): 38.3% | inhibition of growth at 10 µM (SF-268): 16.5% | inhibition of growth at 10 µM (SF-295): 38.6% | inhibition of growth at 10 µM (SNB-19): 18.2% | inhibition of growth at 10 µM (SNB-75): < 10% | inhibition of growth at 10 µM (U-251): 19.9% | growth inhibition (GI) (LOX IMVI): Active | inhibition of growth at 10 µM (Malme-3M): 22% | inhibition of growth at 10 µM (M14): 31.4% | inhibition of growth at 10 µM (MDA-MB-435): 11.7% | inhibition of growth at 10 µM (SK-MEL-2): < 10% | inhibition of growth at 10 µM (SK-MEL-28): < 10% | inhibition of growth at 10 µM (SK-MEL-5): 21.2% | inhibition of growth at 10 µM (UACC-257): < 10% | inhibition of growth at 10 µM (UACC-62): 20.7% | growth inhibition (GI) (IGROV-1): Active | inhibition of growth at 10 µM (OVCAR-8): 39.8% | inhibition of growth at 10 µM (NCI/ADR-RES): < 10% | inhibition of growth at 10 µM (786-0): < 10% | inhibition of growth at 10 µM (A498): < 10% | inhibition of growth at 10 µM (ACHN): 17.3% | growth inhibition (GI) (CAKI-1): Active | inhibition of growth at 10 µM (SN12C): 20.1% | inhibition of growth at 10 µM (TK-10): < 10% | growth inhibition (GI) (UO-31): Active | inhibition of growth at 10 µM (PC-3): 25.7% | inhibition of growth at 10 µM (MCF7): 25.7% | inhibition of growth at 10 µM (BT-549): 39.5% | inhibition of growth at 10 µM (T47D): 13% | inhibition of growth at 10 µM (MDA-MB-468): < 10%

Reference: ChEMBL document CHEMBL1926577, “Novel 1,3,4-heterodiazole analogues: synthesis and in-vitro antitumor activity” (2012)
